From ChEMBL document CHEMBL1121610, “Plant antitumor agents. 18. Synthesis and biological activity of camptothecin analogues” (J Med Chem, 1980)
In brackets after ≈: the same amount, converted by molar mass. Activity calls are given as the source filed them. The rule behind the calls is not given here.

Key:
P388 [1] = assay: Antileukemic activity against P-388 leukemia cells was measured at given dose range; assay type: functional, Mus musculus
How it was run: (§1)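 In vivo P-388 lymphocytic leukemia (PS) assay run by National Cancer Institute contractors under standard protocols. Compounds were dosed over a range in mg/kg, and activity is reported as % T/C (treated vs control). The optimal dose and the lowest toxic dose were taken from the dose series, and a therapeutic index was tabulated from them.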

Mus musculus [2] = assay: Optimal activity expressed as percentage treated to that of control was measured in vivo against P-388 leukemia cells; NA means inactive; assay type: functional, organism-based; how it was run: as §1
[3] = In vitro cytotoxicity of compound was tested against 9KB cells.; assay type: functional; conditions: Homo sapiens, read-out: ED50 (the source's name)
How it was run: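 Cytotoxicity against KB (9KB) cells was run in vitro at Research Triangle Institute under standard protocols. Potency is expressed as ED50 in μg/mL.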

P388 [4] = assay: Lowest toxicity was observed at this dose against P-388 leukemia cells; assay type: functional, Mus musculus; how it was run: as §1
P388 [5] = assay: This is the dose at which optimal activity was observed against P-388 leukemia cells; assay type: functional, Mus musculus; how it was run: as §1
[6] = Therapeutic index was measured on P-388 leukemia cells.; conditions: mouse, read-out: Therapeutic index; how it was run: as §1
Mus musculus [7] = assay: Optimal activity expressed as percentage treated to that of control was measured in vivo against P-388 leukemia cells; assay type: functional; how it was run: as §1
[8] = Therapeutic index was measured on P-388 leukemia cells against P-388 leukemia cells; assay type: organism-based; conditions: mouse, read-out: Therapeutic index; how it was run: as §1
[9] = Therapeutic index was measured on P-388 leukemia cells; conditions: mouse, read-out: Therapeutic index; how it was run: as §1

Compound | Dose range (P388 [1]) | T/C (Mus musculus [2]) | EC50 [3] | Dose (P388 [4]) | Dose (P388 [5]) | selectivity ratio [6] | T/C (Mus musculus [7]) | selectivity ratio [8] | selectivity ratio [9]
CC[C@@]1(O)C(=O)OCc2c1cc1n(c2=O)Cc2cc3cc(OCC(=O)[O-])ccc3nc2-1.[Na+] | 32 mg/kg | inactive | > 1 µg/mL | – | – | – | – | – | –
CC[C@@]1(O)C(=O)OCc2c1cc1n(c2=O)Cc2cc3cc(OC)ccc3nc2-1 | 4 mg/kg | – | 0.02 µg/mL (≈ 0.0529 µM) | 1 mg/kg | 0.5 mg/kg | 1 | 145% | – | –
CCC1(O)C(=O)OCc2c1cc1n(c2=O)Cc2cc3ccccc3nc2-1 (stereo unspecified) | 16 mg/kg | – | 0.1 µg/mL (≈ 0.287 µM) | 16 mg/kg | 8 mg/kg | 8 | 222% | – | –
CCN(CC)CCOc1ccc2nc3c(cc2c1)Cn1c-3cc2c(c1=O)COC(=O)[C@]2(O)CC.Cl | 32 mg/kg | – | > 1 µg/mL | – | 32 mg/kg | – | 234% | 16 | –
CC[C@@]1(O)C(=O)OCc2c1cc1n(c2=O)Cc2cc3cc(O)ccc3nc2-1 [HYDROXYCAMPTOTHECIN] | 8 mg/kg | – | 0.02 µg/mL (≈ 0.0549 µM) | 8 mg/kg | 4 mg/kg | 8 | 314% | – | –
CC[C@@](O)(C(=O)[O-])c1cc2n(c(=O)c1CO)Cc1cc3ccccc3nc1-2.[Na+] | 8 mg/kg | – | – | 80 mg/kg | 40 mg/kg | 4 | 212% | – | –
COCCC1(O)C(=O)OCc2c1cc1n(c2=O)Cc2cc3ccccc3nc2-1 (stereo unspecified) | 8 mg/kg | – | 0.2 µg/mL (≈ 0.529 µM) | 8 mg/kg | 4 mg/kg | 2 | 160% | – | –
CCCC1(O)C(=O)OCc2c1cc1n(c2=O)Cc2cc3cccnc3nc2-1 (stereo unspecified) | 32 mg/kg | – | – | – | 32 mg/kg | – | 175% | 2 | –
CC[C@@]1(O)C(=O)OCc2c1cc1n(c2=O)Cc2cc3ccccc3nc2-1 [CAMPTOTHECIN] | 8 mg/kg | – | – | 8 mg/kg | 4 mg/kg | – | 197% | – | 8
CCC1(O)C(=O)OCc2c1cc1n(c2=O)Cc2cc3cc4ccccc4cc3nc2-1 (stereo unspecified) | 32 mg/kg | – | 0.2 µg/mL (≈ 0.502 µM) | – | 16 mg/kg | – | 198% | 4 | –
